# Most compounds without a hit are left out; they make up all but 3.5% or so of the library.
# MrgX1 antagonist – antagonists of human MrgX1 receptor; Q96LB2; MRGX1-HEK293 calcium flux, Fluo-4, BAM8-22 antagonism; stronger effect = lower value; B-score at 10 µM; hit rate 1.3% among 310,000; AID 588676;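 active means calcium-response B-score plate-corrected more than 3 library SD below zero, starting fluorescence within 5 deviations, no agonist response on first addition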;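 further: peak minus trough fluorescence over baseline after final BAM8-22 challenge near maximal dose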
# MrgX1 agonist – agonists of human MrgX1 receptor | Q96LB2 | MrgX1-HEK293 cells, Fluo-4 calcium fluorescence, agonist mode; stronger effect = higher value | B-score at 10 µM | hit rate 0.44% among 310,000;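 active means calcium response B-score plate-corrected fluorescence ratio at least 3 library SD, with starting fluorescence B-score inside 5 SD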
#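 System – MrgX1-expressing HEK293 cells · Incubation – cells plated overnight, dye loaded 0.5 h 37 °C, 0.5 h room temperature · Technique – kinetic Fluo-4 NW fluorescence of intracellular calcium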
# RGS4 inh – human RGS4 inhibition | HEK293 M3R/RGS4 inducible, Fluo-4 calcium flux; stronger effect = higher value; triggered by carbachol at its EC20 | B-score at 10 µM | hit rate 0.45% among 310,000;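 active means B-score, a plate-corrected calcium signal, over three deviations above library mean, with baseline fluorescence within five deviations of library mean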;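 further: RGS4 expression induced by doxycycline in cells with stable M3 receptor; B-score is computed from the integrated fluorescence ratio over baseline after carbachol; higher B-score means a larger calcium signal and so more RGS4 inhibition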
# Target sequence (P49798 whole entry, looked up): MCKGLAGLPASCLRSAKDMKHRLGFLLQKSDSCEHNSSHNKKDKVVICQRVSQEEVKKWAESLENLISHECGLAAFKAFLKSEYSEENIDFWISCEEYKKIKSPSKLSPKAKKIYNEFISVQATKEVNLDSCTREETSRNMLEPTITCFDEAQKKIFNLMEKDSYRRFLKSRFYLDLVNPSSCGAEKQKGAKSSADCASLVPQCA
# MrgX1 allo act – human MrgX1 positive allosteric modulation, primary screen; B-score at 10 µM; MrgX1-HEK293, Fluo-4 calcium flux, FDSS; stronger effect = higher value; hit rate 0.63% among 310,000; Q96LB2;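 active means plate-corrected calcium response at least 3 library SD above typical, normal starting fluorescence, not activating the receptor alone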;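 further: compound read alongside a low EC10 to EC30 dose of BAM8-22 agonist; peak minus trough fluorescence over baseline measured at the second addition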
# RGS4 pot – potentiators or activators of RGS4 | hit rate 0.92% among 310,000 | HEK293 M3R/inducible RGS4, carbachol calcium flux Fluo4; stronger effect = lower value | AID 463111 | B-score at 10 µM;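 active means B-score of the integrated calcium signal more than 4 SD below the library mean, with starting fluorescence not abnormally high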;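 further: negative B-score means reduced calcium response which marks RGS4 activation or potentiation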
#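 System: HEK293 FlpIn-TREx cells, stable M3R, doxycycline-inducible RGS4. Timing: overnight RGS4 induction, 30 min dye load 37 °C, 20 min compound RT. Also added: carbachol, ECmax concentration. Measured by: Fluo4 fluorescence kinetic imaging of calcium. Evaluation: integrated calcium ratio converted to B score.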
# MrgX1 ant reconf – confirmation of human MrgX1 receptor antagonists; shares compounds with MrgX1 antagonist; MrgX1-HEK293, BAM8-22 calcium flux, Fluo-4; stronger effect = lower value; remaining BAM8-22 calcium response % of control (stronger effect = lower value), % at 10 µM; hit rate 19% among 2,300; AID 602420;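 active means remaining agonist calcium response no higher than 100% minus 3 SD of agonist-only control wells, with starting fluorescence near control levels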;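 further: agonist BAM8-22 given at a near maximal EC90 to ECmax level; peak minus minimum fluorescence divided by baseline after agonist addition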
# HEK293 Ca flux – counter-screen for MrgX1 antagonists: effect in parental HEK293 cells. shares compounds with MrgX1 antagonist. Fluo-4 calcium fluorescence, FDSS. fluorescence ratio F(max-min)/F0 at 10 µM. hit rate 2% among 4,000. AID 624111;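 active means duplicate-averaged calcium fluorescence ratio at least three times the standard deviation of buffer wells, a nonspecific response in parental cells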
# HEK293 Ca counter – counter-screen for MrgX1 allosteric activators: effect in parental HEK293 cells; shares compounds with MrgX1 antagonist; parental HEK293 calcium flux, Fluo-4 fluorescence ratio; stronger effect = higher value; fluorescence ratio F(max-min)/F0 at 10 µM; hit rate 0.4% among 4,000; AID 624114;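 active means calcium fluorescence ratio, averaged over duplicates, at least 3 SD of the buffer-well ratio, meaning a nonspecific response in receptor-free cells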;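 further: untransfected parental HEK293 lacking MrgX1 used as counterscreen for MrgX1 allosteric activators; fluorescence change taken during the second addition on a kinetic imager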
# HEK293 Ca cntr2 – counter-screen for MrgX1 activators: effect in parental HEK293 cells | shares compounds with MrgX1 antagonist | Fluo-4 calcium fluorescence (FDSS); stronger effect = higher value | fluorescence ratio F(max-min)/F0 at 10 µM | hit rate 8.7% among 4,000 | AID 624115;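 active means calcium fluorescence ratio at least three times the spread of buffer wells, meaning a non-specific response in parental cells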
# An asterisk follows results filed as active; i = inactive; / = no result shown.
SMILES,MrgX1 antagonist,MrgX1 agonist,RGS4 inh,MrgX1 allo act,RGS4 pot,MrgX1 ant reconf,HEK293 Ca flux,HEK293 Ca counter,HEK293 Ca cntr2
COCC(C)n1c(C)cc(C(=O)CSc2nc3ccccc3c(=O)[nH]2)c1C (stereo unspecified),-7.75*,i,i,i,i,i,i,i,i
CCOC(=O)/C(=N\O)C1=NC(C)(C)Cc2ccccc21,i,i,i,i,i,/,/,/,/
CCCCCOc1ccc(N2C(=O)CC(N(O)c3ccccc3)C2=O)cc1 (stereo unspecified),i,i,i,i,i,/,/,/,/
Cc1nc(=O)c(-c2ccccc2)c(C)n1-c1ccc(C(=O)O)cc1,-4.92*,i,i,i,i,i,i,i,i
O=C(NCc1ccccc1Cl)c1ccc2nnsc2c1,i,i,i,i,i,/,/,/,/
CCCc1nnc(SCc2ccc(OCC)cc2)n1N,-4.53*,i,i,i,i,i,i,i,i
CCCc1nnc(-c2ccc(OC)cc2)o1,-5.97*,i,i,i,i,i,i,i,i
CCOc1ccc(C(NC(C)=O)c2ccc(OC)c(OC)c2)cc1 (stereo unspecified),-4.87*,i,i,i,i,i,i,i,i
Nc1nc(Cl)cc(NCCc2ccccc2)n1,i,i,i,i,i,/,/,/,/
CC1CCN(S(=O)(=O)c2cccc(C(=O)NC3CCCC3)c2)CC1,i,i,i,i,i,/,/,/,/
COc1ccc(Cn2c(CCC(=O)Nc3ccccc3OC)nc3cccnc32)cc1,i,i,i,i,i,/,/,/,/
O=C(NCCCn1ccnc1)c1ccc(NS(=O)(=O)c2cccc([N+](=O)[O-])c2)cc1,i,i,i,i,i,/,/,/,/
CCCC(=O)Nc1cc(OC)c(NC(=O)NC2CCCCC2)cc1OC,-4.58*,i,i,i,i,i,i,i,i
CC(=O)c1cccc(NC(=O)c2ccc(CN3CCc4ccccc4C3)cc2)c1,i,i,i,i,i,/,/,/,/
COc1ccc(CNC(=O)CSc2nc3ccc(N)cc3s2)cc1,i,i,i,i,i,/,/,/,/
COc1cccc(C(=O)Nc2cccc(C(=O)NCC(C)C)c2)c1,-6.49*,i,i,i,i,i,i,i,i
Clc1ccccc1C(c1ccccc1)(c1ccccc1)n1ccnc1,i,i,i,i,i,/,/,/,/
CCCn1c(CCc2ccccc2)n[nH]c1=S,-7.46*,i,i,i,i,i,i,i,i
CCN1CCN(C(=O)c2cnn3c(C(F)F)cc(-c4ccc(C)cc4)nc23)CC1,-8.53*,i,i,i,i,i,i,i,i
COc1ccc2c(c1)sc(N)[n+]2Cc1cc(C)cc2cccnc12,i,i,i,i,i,/,/,/,/

# Screens: PubChem, Johns Hopkins Ion Channel Center
